Test results as given in ChEMBL document CHEMBL1148810, “Design, synthesis, and preliminary pharmacological evaluation of new quinoline derivatives as nicotinic ligands” (J Med Chem, 2007).
Activity calls are given as the source filed them.

What was measured:
[1] = target: Neuronal acetylcholine receptor subunit alpha-7 (Rattus norvegicus, UniProt Q05941); assay: Displacement of [3H]alpha-bungarotoxin from alpha-7 nAChR in rat cerebral cortex; format: tissue-based
[2] = target: T1, Neuronal acetylcholine receptor; alpha4/beta2 (Rattus norvegicus, UniProt P09483+P12390); assay: Displacement of [3H]cytisine from alpha-4-beta-2 nAChR in rat cerebral cortex; format: tissue-based
T1 sequence (P09483 whole entry): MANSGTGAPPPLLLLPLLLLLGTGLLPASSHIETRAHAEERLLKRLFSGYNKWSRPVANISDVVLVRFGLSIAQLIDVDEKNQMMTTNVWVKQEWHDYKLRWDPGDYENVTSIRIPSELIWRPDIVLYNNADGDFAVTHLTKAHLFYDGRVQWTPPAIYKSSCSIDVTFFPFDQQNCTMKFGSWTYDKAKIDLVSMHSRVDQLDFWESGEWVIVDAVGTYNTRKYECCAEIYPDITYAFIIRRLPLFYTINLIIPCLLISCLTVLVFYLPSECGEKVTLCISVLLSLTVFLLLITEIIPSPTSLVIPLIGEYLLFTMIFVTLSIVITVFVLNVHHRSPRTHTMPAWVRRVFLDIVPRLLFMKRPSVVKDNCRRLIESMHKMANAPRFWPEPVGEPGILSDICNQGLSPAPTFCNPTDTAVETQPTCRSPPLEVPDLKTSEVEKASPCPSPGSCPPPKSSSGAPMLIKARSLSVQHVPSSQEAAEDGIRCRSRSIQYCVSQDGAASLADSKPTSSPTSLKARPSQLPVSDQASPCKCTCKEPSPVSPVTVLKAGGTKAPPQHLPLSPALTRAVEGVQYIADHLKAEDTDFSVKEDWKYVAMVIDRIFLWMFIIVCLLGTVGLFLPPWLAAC
T1 sequence (P12390 whole entry): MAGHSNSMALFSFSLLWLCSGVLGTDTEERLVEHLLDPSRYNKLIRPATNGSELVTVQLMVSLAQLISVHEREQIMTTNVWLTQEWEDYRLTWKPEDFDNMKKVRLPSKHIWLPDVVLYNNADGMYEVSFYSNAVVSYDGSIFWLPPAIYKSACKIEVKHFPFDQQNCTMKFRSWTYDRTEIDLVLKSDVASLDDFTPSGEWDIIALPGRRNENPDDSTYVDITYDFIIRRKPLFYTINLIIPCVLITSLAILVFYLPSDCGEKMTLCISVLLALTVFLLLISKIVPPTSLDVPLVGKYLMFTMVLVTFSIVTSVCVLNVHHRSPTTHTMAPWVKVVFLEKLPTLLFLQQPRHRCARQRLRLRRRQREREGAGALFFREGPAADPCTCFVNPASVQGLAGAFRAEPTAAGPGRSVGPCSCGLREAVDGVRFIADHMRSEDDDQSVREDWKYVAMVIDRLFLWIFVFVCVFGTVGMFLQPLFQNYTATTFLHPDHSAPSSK
How it was run: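 Rat cerebral cortex membranes labelled with [³H]-cytisine, which marks α4β2* receptors. Compounds were tested for displacement up to 10 µM, with amines used as oxalate salts. Ki values were determined.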

[3] = system: Mus musculus; assay: Analgesic activity in mouse at 5 mg/kg, ip by hot plate test […]; format: functional, organism-based; parameters: dose 5 mg/kg
How it was run: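 Mice were placed on a stainless steel surface held at 52.5 ± 0.1 °C, and dosing was i.p. at 5 mg/kg. Paw-licking latency (s) was timed by stopwatch before and 15, 30, 45 and 60 min after dosing. Mice with pretest scores below 12 or above 18 s were excluded, and the cutoff was 45 s. Ten mice per group; mean ± SEM.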

[4] = target: T1, Neuronal acetylcholine receptor; alpha4/beta2; assay: Displacement of [3H]epibatidine from alpha-4-beta-2 nAChR in rat cerebral cortex; format: tissue-based
How it was run: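 Rat cerebral cortex was used in competition binding against [³H]-epibatidine, with amines tested as oxalate salts. Ki values were derived, and subtype selectivity was taken from comparison with Ki values obtained on the same tissue.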

Chain of Neuronal acetylcholine receptor subunit alpha-7 (Q05941 whole entry): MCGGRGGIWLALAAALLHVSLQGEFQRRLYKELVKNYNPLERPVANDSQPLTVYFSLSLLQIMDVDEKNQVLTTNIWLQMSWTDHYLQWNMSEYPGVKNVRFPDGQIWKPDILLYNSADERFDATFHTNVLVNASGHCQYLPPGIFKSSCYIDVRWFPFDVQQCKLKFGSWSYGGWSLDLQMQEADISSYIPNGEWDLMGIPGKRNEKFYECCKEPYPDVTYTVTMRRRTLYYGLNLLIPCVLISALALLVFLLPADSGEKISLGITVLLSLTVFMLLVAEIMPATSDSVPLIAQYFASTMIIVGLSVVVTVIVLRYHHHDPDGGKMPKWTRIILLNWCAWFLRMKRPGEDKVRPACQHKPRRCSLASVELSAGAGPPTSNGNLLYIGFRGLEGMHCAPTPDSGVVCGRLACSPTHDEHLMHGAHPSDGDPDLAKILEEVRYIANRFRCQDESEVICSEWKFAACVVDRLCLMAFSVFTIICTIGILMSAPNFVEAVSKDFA

| SMILES | Ki [1] | Ki [2] | Activity [3] | Ki [4] |
| --- | --- | --- | --- | --- |
| C[N+]1(C)CCC[C@H]1c1ccc2ncccc2c1 | 1570 nM | 16 nM | Active | 42 nM |
| CN1CCC[C@H]1c1ccc2ncccc2c1 | 42000 nM | 90 nM | – | 124 nM |
| CN1CCCC1c1ccc2ncccc2c1 (racemic) | – | 132 nM | Dose-dependent effect | – |
| C[N+]1(C)CCCC1c1ccc2ncccc2c1 (racemic) | – | 45 nM | Dose-dependent effect | – |
| C[N+]1(C)CCC[C@@H]1c1ccc2ncccc2c1 | 90 nM | 220 nM | – | 1400 nM |
| C[N+](C)(C)CCC#Cc1ccc2ncccc2c1 | 142 nM | – | – | 6800 nM |
| CN1CCC[C@@H]1c1ccc2ncccc2c1 | 8100 nM | 1950 nM | – | 2100 nM |
